Assay outcomes deposited in PubChem BioAssay by several laboratories.
Shown are actives, neighbours in structure and some others; about 4.4% of the full set was active somewhere.
MsrA inhibitor: bovine MsrA enzyme inhibitors, primary screen, biochemical, absorbance, HTS. purified bovine MsrA, absorbance read-out. inhibition, % at 15.5 µM. 360,000 tested, 0.75% active. AID 651718, 2012; in the data active = inhibition above about 4.5%
HTR2A ag: mouse Htr2a agonists via beta-arrestin recruitment, primary screen, cell-based, luminescence | 5-hydroxytryptamine receptor 2A (Mus musculus), P35363 | CHO-K1 mHTR2A beta-arrestin complementation; percent of 30 µM serotonin response | activation, % at 7.6 µM | 360,000 tested, 0.66% active | AID 624169, 2012;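 active = activation above a run cutoff, the mean activation of all tested compounds plus 3 SD, cut at about 14% in these data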
Target sequence (P35363 whole entry, looked up): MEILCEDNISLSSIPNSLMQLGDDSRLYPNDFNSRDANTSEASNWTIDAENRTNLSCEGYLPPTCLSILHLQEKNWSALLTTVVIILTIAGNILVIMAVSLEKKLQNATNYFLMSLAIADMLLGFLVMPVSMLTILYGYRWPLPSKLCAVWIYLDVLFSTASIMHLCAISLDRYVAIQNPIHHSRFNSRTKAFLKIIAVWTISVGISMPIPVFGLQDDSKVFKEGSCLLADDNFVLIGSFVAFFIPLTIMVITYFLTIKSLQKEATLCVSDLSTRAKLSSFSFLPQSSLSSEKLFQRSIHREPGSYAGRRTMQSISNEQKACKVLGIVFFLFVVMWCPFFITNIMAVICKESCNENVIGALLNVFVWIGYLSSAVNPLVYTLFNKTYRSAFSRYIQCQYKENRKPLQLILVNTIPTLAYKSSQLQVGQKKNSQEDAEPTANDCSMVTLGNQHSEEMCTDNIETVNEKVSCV
AI-2 QS mod: Vibrio harveyi AI-2 quorum sensing modulators, primary screen, JMH597 strain, luminescence/OD600 ratio; Vibrio harveyi JMH597 AI-2 luminescence/OD600 ratio, 9 h; hits give low values; strain lacks LuxN and CqsS sensors; 0 = neutral-control median; activity change, % at 7.5 µM; 300,000 tested, 0.4% active; in the data active = activity change below about -75%, passing the limit was not always enough;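 note: luminescence divided by OD600 gain over 9 h not by final OD600 alone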
TbMetRS inhib: T. brucei MetRS inhibitors, primary screen, biochemical, luminescence. purified T. brucei MetRS, ATP depletion, Kinase-Glo luminescence. inhibition, % at 11.9 µM. 360,000 tested, 0.4% active. AID 624268, 2012;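 active = inhibition above a per-plate cutoff of the control wells' mean inhibition plus 3 SD, cut at about 5.5% in these data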
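Dosing: 11.9 µM single point; system: parasite MetRS enzyme; technique: luminescence of leftover ATP; times: 15 min enzyme-compound preincubation, 2 h reaction, 10 min detection, 25 °C; replicates: each compound tested once; read-out basis: percent inhibition relative to median high and low control wells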
MsrA act: bovine MsrA enzyme activators, primary screen, biochemical, absorbance, HTS | 360,000 tested, 0.3% active | purified bovine MsrA, absorbance read-out | activation, % at 10.6 µM | AID 602163, 2012 | Methionine sulfoxide reductase A (Bos taurus); in the data active = activation above about 7.5%
AHR act: AHR activators, primary screen, cell-based, luminescence, luciferase reporter, human | AHR-responsive luciferase reporter cells | activation, % at 5 µM | 320,000 tested, 2.5% active | AID 2796, 2010; in the data active = activation above about 47%
Hits are given with their value.

For O=C(Nc1ncc2c(n1)-c1ccccc1CC2)c1ccc(Cl)cc1 the results were MsrA inhibitor inactive, HTR2A ag inactive, AI-2 QS mod inactive, TbMetRS inhib inactive, MsrA act inactive and AHR act 75.
Screening C=CCCC1CN(Cc2ccc(OC)cc2)S(=O)(=O)c2c(cccc2N(C)S(=O)(=O)c2ccc(C)cc2)O1 (stereo not drawn) returned MsrA inhibitor inactive.
For CCCCNc1cnn(-c2ccccc2)c(=O)c1Cl the results were MsrA inhibitor inactive, HTR2A ag inactive, AI-2 QS mod inactive, TbMetRS inhib inactive, MsrA act inactive and AHR act inactive.
Screening CS(=O)(=O)N1CCN(c2ccccc2NC(=O)c2ccc(Cl)cc2)CC1 returned MsrA inhibitor inactive, HTR2A ag inactive, AI-2 QS mod inactive, TbMetRS inhib inactive, MsrA act inactive and AHR act 79.
Nc1c(Cl)cc(C2=NCCn3c2c2ccc([N+](=O)[O-])cc2[n+]3[O-])cc1Cl was read as MsrA inhibitor inactive, HTR2A ag inactive, AI-2 QS mod inactive, TbMetRS inhib inactive, MsrA act inactive and AHR act 73.
Screening NNC(=O)CN1CCCc2ccccc21 returned MsrA inhibitor inactive, HTR2A ag inactive, AI-2 QS mod inactive, TbMetRS inhib inactive, MsrA act inactive and AHR act 71.
Nc1ccccc1C(=O)N1CCc2ccccc21 was read as MsrA inhibitor inactive, HTR2A ag inactive, AI-2 QS mod inactive, TbMetRS inhib inactive, MsrA act inactive and AHR act inactive.
O=[N+]([O-])c1cccc(COc2ccc(CO)cc2)c1 was read as MsrA inhibitor inactive.
For C[C@]12CCC(=O)C=C1CCC1C2CC[C@@]2(C)C1CCC21OCCO1 (stereo partly drawn) the results were MsrA inhibitor inactive, HTR2A ag inactive, TbMetRS inhib inactive, MsrA act inactive and AHR act inactive.
O=C(O)c1ccc(NS(=O)(=O)c2ccc(C(=O)Nc3ccccc3)cc2)cc1 was read as MsrA inhibitor inactive, HTR2A ag inactive, AI-2 QS mod inactive, TbMetRS inhib inactive, MsrA act inactive and AHR act inactive.
CCCCNc1cccc2c1S(=O)(=O)N[C@H](Cc1ccccc1)CO2 was read as MsrA inhibitor inactive.
Screening Cc1cccnc1C1=NOC(Cc2ccccc2)C(=O)N1C (stereo not drawn) returned MsrA inhibitor inactive, HTR2A ag inactive, TbMetRS inhib inactive and MsrA act inactive.
For CNC[C@H]1Oc2c(NS(=O)(=O)c3ccccc3)cccc2C(=O)N([C@H](C)CO)C[C@@H]1C the results were MsrA inhibitor inactive, HTR2A ag inactive, TbMetRS inhib inactive, MsrA act inactive and AHR act inactive.
`CCOc1ccccc1C(=O)Nc1cc(C)ccc1NC(=O)c1ccco1` gave MsrA inhibitor inactive, HTR2A ag inactive, AI-2 QS mod inactive, TbMetRS inhib inactive, MsrA act inactive and AHR act 68.
For COCCc1ccc(OC2(C)CCN(Cc3cccn3-c3nccs3)C2)cc1 (stereo not drawn) the results were MsrA inhibitor inactive, HTR2A ag inactive, TbMetRS inhib inactive and MsrA act inactive.
`COc1ccc(OC)c(Nc2cc(C)c3ccccc3n2)c1` gave MsrA inhibitor inactive, HTR2A ag inactive, AI-2 QS mod inactive, TbMetRS inhib inactive, MsrA act inactive and AHR act 49.
CN1C(=C2C(=O)OC(C)(C)OC2=O)Sc2ccccc21 was read as MsrA inhibitor 4.8, HTR2A ag inactive, AI-2 QS mod inactive, TbMetRS inhib inactive, MsrA act inactive and AHR act inactive.
`COc1ccc(N(C)C(=O)C2CCN(S(=O)(=O)c3cccc4nonc34)CC2)c(OC)c1` gave MsrA inhibitor inactive, HTR2A ag inactive, TbMetRS inhib inactive, MsrA act inactive and AHR act inactive.
For O=C(COC(=O)C1CCC1)Nc1ccc(Oc2ccccc2)cc1 the results were MsrA inhibitor inactive, HTR2A ag inactive, AI-2 QS mod inactive, TbMetRS inhib inactive, MsrA act inactive and AHR act inactive.
`COc1ccc(NC(=O)C2Cc3c(-c4cccc(C(C)=O)c4)ccnc3O2)cc1` (stereo not drawn) gave MsrA inhibitor inactive, HTR2A ag inactive, TbMetRS inhib inactive and MsrA act inactive.
`Cc1c(/C=N\NC(=O)C2COc3ccccc3O2)c2ccccc2n1C` (stereo not drawn) gave MsrA inhibitor inactive, HTR2A ag inactive, AI-2 QS mod inactive, TbMetRS inhib inactive, MsrA act inactive and AHR act 51.
CN(C)c1nc(-c2cn(CCC#N)c3ccccc23)cs1 was read as MsrA inhibitor inactive, HTR2A ag inactive, AI-2 QS mod inactive, TbMetRS inhib inactive, MsrA act inactive and AHR act 62.
`O=C(Cc1c(F)cccc1Cl)NNC(=O)c1ccncc1` gave MsrA inhibitor inactive, HTR2A ag inactive, TbMetRS inhib inactive, MsrA act inactive and AHR act inactive.
Screening COc1ccccc1N1CCN(CC(=O)Nc2ccccc2C(=O)NCCc2ccccc2)CC1 returned MsrA inhibitor inactive, HTR2A ag inactive, TbMetRS inhib inactive, MsrA act inactive and AHR act 63.
COc1c(F)c(F)c(C(=O)Nc2ccccc2N2CCN(C(C)=O)CC2)c(F)c1F was read as MsrA inhibitor inactive, HTR2A ag inactive, AI-2 QS mod inactive, TbMetRS inhib inactive, MsrA act inactive and AHR act 50.
CC(=O)[C@H]1[C@@H]2C(=O)N(c3cccc(Cl)c3)C(=O)[C@@H]2[C@H]2c3ccccc3C=CN21 was read as MsrA inhibitor inactive, HTR2A ag inactive, AI-2 QS mod inactive, TbMetRS inhib inactive, MsrA act inactive and AHR act inactive.
Screening CN1CCN(C2=C(NS(=O)(=O)c3ccccc3)C(=O)c3ccccc3C2=O)CC1 returned HTR2A ag inactive, AI-2 QS mod inactive, TbMetRS inhib inactive, MsrA act 15.4 and AHR act inactive.
For O=C(NNc1nc2ccc(F)cc2s1)c1cccc(F)c1 the results were MsrA inhibitor inactive, HTR2A ag inactive, AI-2 QS mod -119, TbMetRS inhib inactive, MsrA act inactive and AHR act inactive.
`COc1ccc(OC)c(S(=O)(=O)n2nc(-c3ccccc3)cc2N)c1` gave MsrA inhibitor inactive, HTR2A ag inactive, AI-2 QS mod inconclusive, TbMetRS inhib inactive, MsrA act inactive and AHR act inactive.
Screening Nc1ccc(Nc2nc(-c3ccncc3)cs2)cc1 returned MsrA inhibitor inactive, HTR2A ag inactive, AI-2 QS mod inactive, TbMetRS inhib inactive, MsrA act inactive and AHR act 91.
CCCOP(=O)(OCCC)C(Nc1ccc(C(C)C)cc1)c1ccc([N+](=O)[O-])cc1 (stereo not drawn) was read as MsrA inhibitor inactive, HTR2A ag inactive, AI-2 QS mod inactive, TbMetRS inhib inactive, MsrA act inactive and AHR act 60.
